Assay results as given in ChEMBL document CHEMBL5724801, “EUbOPEN Chemogenomics Library - Multiplex” (2024).
Several values for one entry are separate records, joined by “and”; a condition that tells them apart may be missing. Equal values may be shown once.

Test system: Fibroblast
Test: Multiplex assay against human fibroblast
Assay type: toxicity, cell-based
Summary of the method: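 Cells were classed with CellPathfinder machine-learning gating, first as Hoechst high-intensity objects or normal cells, then (normal cells) as healthy, pyknosed or fragmented nuclei, and finally (pyknosed cells) as mitotic or apoptotic. Staining of live cells at seeding used Hoechst33342, BioTracker Green Microtubule Cytoskeleton Dye, MitoTracker Red and Annexin V Alexa Fluor 680, with imaging on a CQ1 microscope at 37°C and 5% CO2 after compound addition. Tubulin, mitochondrial-mass and membrane-permeability phenotypes are per cents of healthy-nucleus cells.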

[1] = 12 h, 1 µM, compound concentration 1 uM
[2] = 12 h, 10 µM, compound concentration 10 uM
[3] = 24 h, 1 µM, compound concentration 1 uM
[4] = 24 h, 10 µM, compound concentration 10 uM
[5] = 48 h, 1 µM, compound concentration 1 uM
[6] = 48 h, 10 µM, compound concentration 10 uM

For COc1cc(C(=O)N2CC[C@@H](O)[C@@H](N)C2)cc2nc(-c3cc4ccccc4n3CC3CC3)n(C)c12.Cl, the “Population Apoptotic (%)” value [1] was 21% and 48%, the “Population Fragmented Nuclei (%)” value [1] was 25% and 24% and the “Population Healthy Nuclei (%)” value [1] was 62% and 44%. For the same compound, the “Population Hoechst High Intensity Objects (%)” value [1] was 2% and 3%, the “Population Membrane Permeable-Phenotype (%)” value [1] was 0% and 10% and the “Population Mitochondria Different-Phenotype (%)” value [1] was 4% and 14%. For the same compound, the “Population Mitotic Cells (%)” value [1] was 78% and 51%, the “Population Normal (%)” value [1] was 97% and 96% and the “Population Pyknosed Nuclei (%)” value [1] was 12% and 31%. The “Population Tubulin-Different-Phenotype (%)” value [1] was 55% and 69%, the “Total Cell Count” value [1] was 160 and 130 and the “Population Apoptotic (%)” value [2] was 60% and 48%. For the same compound, the “Population Fragmented Nuclei (%)” value [2] was 22% and 30%, the “Population Healthy Nuclei (%)” value [2] was 57% and 44% and the “Population Hoechst High Intensity Objects (%)” value [2] was 6% and 10%. For the same compound, the “Population Membrane Permeable-Phenotype (%)” value [2] was 0% and 2%, the “Population Mitochondria Different-Phenotype (%)” value [2] was 34% and 25% and the “Population Mitotic Cells (%)” value [2] was 40% and 51%. For the same compound, the “Population Normal (%)” value [2] was 93% and 89%, the “Population Pyknosed Nuclei (%)” value [2] was 19% and 25% and the “Population Tubulin-Different-Phenotype (%)” value [2] was 97% and 92%. The “Total Cell Count” value [2] was 271 and 179, the “Population Apoptotic (%)” value [3] was 55% and 60% and the “Population Fragmented Nuclei (%)” value [3] was 24% and 31%. The “Population Healthy Nuclei (%)” value [3] was 62% and 36%, the “Population Hoechst High Intensity Objects (%)” value [3] was 3% and 4% and the “Population Membrane Permeable-Phenotype (%)” value [3] was 0% and 4%. For the same compound, the “Population Mitotic Cells (%)” value [3] was 45% and 39%, the “Population Normal (%)” value [3] was 96% and 95% and the “Population Pyknosed Nuclei (%)” value [3] was 13% and 31%. The “Population Tubulin-Different-Phenotype (%)” value [3] was 51% and 79%, the “Total Cell Count” value [3] was 158 and 125 and the “Population Apoptotic (%)” value [4] was 73% and 62%. The “Population Fragmented Nuclei (%)” value [4] was 15% and 27%, the “Population Healthy Nuclei (%)” value [4] was 68% and 54% and the “Population Hoechst High Intensity Objects (%)” value [4] was 7% and 5%. For the same compound, the “Population Membrane Permeable-Phenotype (%)” value [4] was 0% and 3%, the “Population Mitochondria Different-Phenotype (%)” value [4] was 55% and 41% and the “Population Mitotic Cells (%)” value [4] was 26% and 37%. The “Population Normal (%)” value [4] was 92% and 94%, the “Population Pyknosed Nuclei (%)” value [4] was 16% and 17% and the “Population Tubulin-Different-Phenotype (%)” value [4] was 94% and 92%. The “Total Cell Count” value [4] was 274 and 174, the “Population Apoptotic (%)” value [5] was 80% and 64% and the “Population Fragmented Nuclei (%)” value [5] was 22% and 38%. The “Population Healthy Nuclei (%)” value [5] was 67% and 41%, the “Population Hoechst High Intensity Objects (%)” value [5] was 6% and 1% and the “Population Membrane Permeable-Phenotype (%)” value [5] was 0% and 3%. For the same compound, the “Population Mitochondria Different-Phenotype (%)” value [5] was 8% and 16%, the “Population Mitotic Cells (%)” value [5] was 20% and 35% and the “Population Normal (%)” value [5] was 93% and 98%. For the same compound, the “Population Pyknosed Nuclei (%)” value [5] was 10% and 20%, the “Population Tubulin-Different-Phenotype (%)” value [5] was 44% and 80% and the “Total Cell Count” value [5] was 161 and 153. For the same compound, the “Population Apoptotic (%)” value [6] was 86%, the “Population Fragmented Nuclei (%)” value [6] was 20% and 32% and the “Population Healthy Nuclei (%)” value [6] was 64% and 55%. The “Population Hoechst High Intensity Objects (%)” value [6] was 8% and 4%, the “Population Membrane Permeable-Phenotype (%)” value [6] was 0% and the “Population Mitochondria Different-Phenotype (%)” value [6] was 62% and 36%. For the same compound, the “Population Mitotic Cells (%)” value [6] was 13%, the “Population Normal (%)” value [6] was 91% and 95% and the “Population Pyknosed Nuclei (%)” value [6] was 15% and 11%. For the same compound, the “Population Tubulin-Different-Phenotype (%)” value [6] was 94% and the “Total Cell Count” value [6] was 256 and 193.

In the case of CN(C)CCCc1cc(C(=O)Nc2ccc(-c3ccncc3)cc2)ccc1O.Cl.Cl, the “Population Apoptotic (%)” value [1] is reported as 31% and 44%, the “Population Fragmented Nuclei (%)” value [1] is reported as 15% and 22% and the “Population Healthy Nuclei (%)” value [1] is reported as 65% and 52%. For the same compound, the “Population Hoechst High Intensity Objects (%)” value [1] was 4% and 2%, the “Population Membrane Permeable-Phenotype (%)” value [1] was 0% and 4% and the “Population Mitochondria Different-Phenotype (%)” value [1] was 7% and 4%. The “Population Mitotic Cells (%)” value [1] was 68% and 55%, the “Population Normal (%)” value [1] was 95% and 97% and the “Population Pyknosed Nuclei (%)” value [1] was 18% and 24%. The “Population Tubulin-Different-Phenotype (%)” value [1] was 22% and 40%, the “Total Cell Count” value [1] was 122 and 120 and the “Population Apoptotic (%)” value [2] was 68% and 48%. For the same compound, the “Population Fragmented Nuclei (%)” value [2] was 33% and 31%, the “Population Healthy Nuclei (%)” value [2] was 58% and 51% and the “Population Hoechst High Intensity Objects (%)” value [2] was 7% and 4%. The “Population Membrane Permeable-Phenotype (%)” value [2] was 0% and 4%, the “Population Mitochondria Different-Phenotype (%)” value [2] was 15% and 6% and the “Population Mitotic Cells (%)” value [2] was 31% and 51%. The “Population Normal (%)” value [2] was 92% and 95%, the “Population Pyknosed Nuclei (%)” value [2] was 7% and 17% and the “Population Tubulin-Different-Phenotype (%)” value [2] was 43% and 45%. The “Total Cell Count” value [2] was 305 and 236, the “Population Apoptotic (%)” value [3] was 30% and 37% and the “Population Fragmented Nuclei (%)” value [3] was 16% and 22%. For the same compound, the “Population Healthy Nuclei (%)” value [3] was 66% and 50%, the “Population Hoechst High Intensity Objects (%)” value [3] was 1% and 4% and the “Population Membrane Permeable-Phenotype (%)” value [3] was 2% and 1%. The “Population Mitochondria Different-Phenotype (%)” value [3] was 3% and 7%, the “Population Mitotic Cells (%)” value [3] was 70% and 62% and the “Population Normal (%)” value [3] was 98% and 95%. For the same compound, the “Population Pyknosed Nuclei (%)” value [3] was 17% and 27%, the “Population Tubulin-Different-Phenotype (%)” value [3] was 25% and 45% and the “Total Cell Count” value [3] was 119 and 111. The “Population Apoptotic (%)” value [4] was 47% and 42%, the “Population Fragmented Nuclei (%)” value [4] was 30% and 31% and the “Population Healthy Nuclei (%)” value [4] was 63% and 53%. For the same compound, the “Population Hoechst High Intensity Objects (%)” value [4] was 6% and 4%, the “Population Membrane Permeable-Phenotype (%)” value [4] was 0% and 5% and the “Population Mitochondria Different-Phenotype (%)” value [4] was 11% and 5%. The “Population Mitotic Cells (%)” value [4] was 52% and 57%, the “Population Normal (%)” value [4] was 93% and 95% and the “Population Pyknosed Nuclei (%)” value [4] was 5% and 14%. The “Population Tubulin-Different-Phenotype (%)” value [4] was 40% and 42%, the “Total Cell Count” value [4] was 339 and 242 and the “Population Apoptotic (%)” value [5] was 62% and 50%. The “Population Fragmented Nuclei (%)” value [5] was 28% and 23%, the “Population Healthy Nuclei (%)” value [5] was 59% and 54% and the “Population Hoechst High Intensity Objects (%)” value [5] was 0% and 8%. For the same compound, the “Population Membrane Permeable-Phenotype (%)” value [5] was 0% and 1%, the “Population Mitochondria Different-Phenotype (%)” value [5] was 1% and 5% and the “Population Mitotic Cells (%)” value [5] was 37% and 50%. The “Population Normal (%)” value [5] was 99% and 91%, the “Population Pyknosed Nuclei (%)” value [5] was 12% and 21% and the “Population Tubulin-Different-Phenotype (%)” value [5] was 29% and 46%. For the same compound, the “Total Cell Count” value [5] was 126 and 111, the “Population Apoptotic (%)” value [6] was 56% and 51% and the “Population Fragmented Nuclei (%)” value [6] was 28% and 35%. The “Population Healthy Nuclei (%)” value [6] was 60% and 53%, the “Population Hoechst High Intensity Objects (%)” value [6] was 11% and 2% and the “Population Membrane Permeable-Phenotype (%)” value [6] was 0% and 3%. For the same compound, the “Population Mitochondria Different-Phenotype (%)” value [6] was 8% and 2%, the “Population Mitotic Cells (%)” value [6] was 43% and 48% and the “Population Normal (%)” value [6] was 88% and 97%. For the same compound, the “Population Pyknosed Nuclei (%)” value [6] was 11% and 10%, the “Population Tubulin-Different-Phenotype (%)” value [6] was 48% and 39% and the “Total Cell Count” value [6] was 321 and 261.
